For orientation: IC50 means the point on the concentration scale where inhibition reaches its midpoint. Usually MIC stands for the lowest concentration found to suppress growth.

These results are taken from PMC9058152 (RSC Advances, 2020).

Assay [1] concerns HepG-2 cells (human liver carcinoma). Nature of the assay: MTT cytotoxicity assay on HepG-2. It is filed as cell-based. The settings on record: HepG2, 48 h, read-out: IC50 (μM) ± SD HepG-2. In outline:
(§1)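 Cells grown in DMEM with 10% heat-inactivated FBS and 100 U ml⁻¹ penicillin/streptomycin at 37 °C, 5% CO₂. Seeded at 3 × 10⁴ cells per well and exposed for 48 h in serum-free medium to serial concentrations of test compound (DMSO), with doxorubicin as positive control. MTT (2.5 mg mL⁻¹) was added for 4 h, formazan dissolved in DMSO, and absorbance read at 570 nm. Viability was taken relative to untreated cells; triplicates were run on three days, and IC50 derived by probit analysis.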

The subject of assay [2] is MCF-7 cells (human breast adenocarcinoma). Nature of the assay: MTT cytotoxicity assay on MCF-7. It is filed as cell-based. The settings on record: MCF7, 48 h, read-out: IC50 (μM) ± SD MCF-7. Put shortly: as §1
A general note: Tetrazolium dyes change colour on reduction, which living cells bring about.

For assay [3], the target named is T1, ovine COX-1 (Ovis aries, UniProt P05979).
T1 sequence (P05979 25-600): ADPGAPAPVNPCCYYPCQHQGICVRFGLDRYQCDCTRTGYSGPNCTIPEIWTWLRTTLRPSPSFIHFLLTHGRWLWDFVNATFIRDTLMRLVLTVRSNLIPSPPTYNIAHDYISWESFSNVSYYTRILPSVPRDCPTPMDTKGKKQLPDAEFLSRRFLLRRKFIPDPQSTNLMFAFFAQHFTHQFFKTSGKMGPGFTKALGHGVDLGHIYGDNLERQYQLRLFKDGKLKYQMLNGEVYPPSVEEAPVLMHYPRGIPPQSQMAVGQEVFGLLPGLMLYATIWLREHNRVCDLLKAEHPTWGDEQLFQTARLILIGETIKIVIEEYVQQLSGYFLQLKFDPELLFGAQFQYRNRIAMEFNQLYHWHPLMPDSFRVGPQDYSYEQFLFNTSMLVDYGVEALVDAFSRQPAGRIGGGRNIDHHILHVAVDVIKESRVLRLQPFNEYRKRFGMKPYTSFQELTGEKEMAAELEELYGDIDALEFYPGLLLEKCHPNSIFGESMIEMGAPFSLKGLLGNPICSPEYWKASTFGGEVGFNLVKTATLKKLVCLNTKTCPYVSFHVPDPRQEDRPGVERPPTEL
Kind of assay: COX-1 inhibition enzyme immunoassay. It is filed as biochemical.

Assay [4] deals with T2, ovine COX-2 (Ovis aries, UniProt P79208).
T2 sequence (P79208 17-603): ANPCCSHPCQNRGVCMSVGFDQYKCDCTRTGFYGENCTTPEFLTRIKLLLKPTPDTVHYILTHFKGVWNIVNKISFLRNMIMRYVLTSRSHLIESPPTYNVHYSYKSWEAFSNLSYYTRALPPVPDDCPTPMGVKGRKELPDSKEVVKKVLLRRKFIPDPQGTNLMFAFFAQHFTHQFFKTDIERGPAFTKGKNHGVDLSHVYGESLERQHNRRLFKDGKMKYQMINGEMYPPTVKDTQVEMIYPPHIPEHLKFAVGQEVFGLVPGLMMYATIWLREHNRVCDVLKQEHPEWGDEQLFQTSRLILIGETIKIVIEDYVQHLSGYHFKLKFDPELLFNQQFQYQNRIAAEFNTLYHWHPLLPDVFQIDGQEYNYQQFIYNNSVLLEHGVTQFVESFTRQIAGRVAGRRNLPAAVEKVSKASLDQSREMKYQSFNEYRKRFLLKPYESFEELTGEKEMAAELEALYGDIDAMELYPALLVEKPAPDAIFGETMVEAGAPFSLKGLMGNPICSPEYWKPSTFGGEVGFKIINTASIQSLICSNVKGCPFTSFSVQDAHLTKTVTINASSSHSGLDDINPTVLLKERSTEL
Kind of assay: COX-2 inhibition enzyme immunoassay. It is filed as biochemical. The following applies: for Selectivity index (SI): COX-1 IC50/COX-2 IC50.

Assay [5] relates to Mycobacterium tuberculosis (RCMB 010126). Kind of assay: Microplate Alamar blue assay. It is filed as cell-based. The settings on record: RCMB010126, Mycobacterium tuberculosis RCMB 010126, MABA. Background: Alamar Blue is a resazurin reagent that responds to reducing activity.

In brackets after ≈: the same amount, converted by molar mass.

`Cc1ccc(-n2cc(C(=O)c3ccc4ccccc4c3O)cc(C#N)c2=O)cc1` [Compound 3b, 5-(1-Hydroxy-2-naphthoyl)-2-oxo-1-(p-tolyl)nicotinonitrile]: the IC50 in assay [1] was 36.8 ± 3.9 µM; in assay [2], 9.2 ± 0.6 µM; in assay [3], 464 µM; in assay [4], 6.05 µM. For the same compound, the “Selectivity index (SI)” value in assay [4] is 76.7. Further, the MIC in assay [5] was found to be 3.9 µg/mL (≈ 10.3 µM).

Consider `COc1ccc(-n2cc(C(=O)c3ccc4ccccc4c3O)cc(C#N)c2=O)cc1` [Compound 3c, 5-(1-Hydroxy-2-naphthoyl)-1-(4-methoxyphenyl)-2-oxo-nicotinonitrile], for which the IC50 was 27.8 ± 2.4 µM in assay [1], 8.5 ± 0.7 µM in assay [2], 789 µM in assay [3] and 0.53 µM in assay [4]. Also, the “Selectivity index (SI)” value in assay [4] was 1490.

As for `N#Cc1cc(C(=O)c2ccc3ccccc3c2O)cn(-c2ccc(Br)cc2)c1=O` [Compound 3d, 1-(4-Bromophenyl)-5-(1-hydroxy-2-naphthoyl)-2-oxo-nicotinonitrile], the IC50 is 30.1 ± 2.6 µM in assay [1], 8.9 ± 0.7 µM in assay [2], 1420 µM in assay [3] and 1.46 µM in assay [4]. Besides, the “Selectivity index (SI)” value in assay [4] was found to be 972.9. In assay [5], this compound yielded an MIC of under 1 µg/mL.

`N#Cc1cc(C(=O)c2ccc3ccccc3c2O)cn(-c2ccc([N+](=O)[O-])cc2)c1=O` [Compound 3e, 5-(1-Hydroxy-2-naphthoyl)-1-(4-nitrophenyl)-2-oxo-nicotinonitrile]: the IC50 in assay [1] is 25.3 ± 2.1 µM; in assay [2], 9.3 ± 1.1 µM; in assay [3], 283 µM; in assay [4], 1.68 µM. In assay [4], the “Selectivity index (SI)” value turned out to be 168.7. The MIC in assay [5] is under 2 µg/mL.

As for `Cc1c(-n2cc(C(=O)c3ccc4ccccc4c3O)cc(C#N)c2=O)c(=O)n(-c2ccccc2)n1C` [Compound 3f, 1-(1,5-Dimethyl-3-oxo-2-phenyl-2,3-dihydro-1H-pyrazol-4-yl)-5-(1-hydroxy-2-naphthoyl)-2-oxo-nicotinonitrile], the IC50 in assay [1] is 30.5 ± 3.1 µM; in assay [2], 10.5 ± 1.1 µM; in assay [3], 728 µM; in assay [4], 16.4 µM. In assay [4], the “Selectivity index (SI)” value is 44.5. The compound also showed an MIC in assay [5] of under 2 µg/mL.

In the case of `Cc1cnc(-n2cc(C(=O)c3ccc4ccccc4c3O)cc(C#N)c2=O)s1` [Compound 3g, 5-(1-Hydroxy-2-naphthoyl)-1-(5-methylthiazol-2-yl)-2-oxo-nicotinonitrile], the IC50 in assay [1] was 28.5 ± 2.9 µM; in assay [2] it was 12.1 ± 1.2 µM; in assay [3], 2580 µM; in assay [4], 48 µM. Also, the “Selectivity index (SI)” value in assay [4] stood at 53.8. The MIC in assay [5] is 3.9 µg/mL (≈ 10.1 µM).

Consider `N#Cc1cc(C(=O)c2ccc3ccccc3c2O)cn(-c2nc3ccccc3s2)c1=O` [Compound 3h, 1-(Benzo[d]thiazol-2-yl)-5-(1–Hydroxy-2-naphthoyl)-2-oxo-nicotinonitrile], for which the IC50 is 28.1 ± 3.1 µM in assay [1], 10.3 ± 1.2 µM in assay [2], 684 µM in assay [3] and 0.496 µM in assay [4]. For the same compound, the “Selectivity index (SI)” value in assay [4] came to 1380. The compound further gave an MIC in assay [5] of under 2 µg/mL.

In the case of `CC(=Nn1cc(C(=O)c2ccc3ccccc3c2O)cc(C#N)c1=O)c1cc2ccccc2oc1=O` [Compound 3i, 5-(1-hydroxy-2-naphthoyl)-2-oxo-1-((1-(2-oxo-2H-chromen-3-yl)ethylidene)amino)nicotinonitrile], the IC50 was 30.5 ± 2.9 µM in assay [1], 9.7 ± 0.8 µM in assay [2], 1500 µM in assay [3] and 13.5 µM in assay [4]. Moreover, the “Selectivity index (SI)” value in assay [4] was found to be 111.3. This compound also gave an MIC in assay [5] of under 1 µg/mL.

In the case of `N#CCC(=O)NN=Cc1coc2c(ccc3ccccc32)c1=O` [Compound 5, 2-cyano-N′-((4-oxo-4H-benzo[h]chromen-3-yl)methylene)acetohydrazide], the IC50 is 41.6 ± 3.5 µM in assay [1], 10.7 ± 1.2 µM in assay [2], 2070 µM in assay [3] and 24.6 µM in assay [4]. Further, the “Selectivity index (SI)” value in assay [4] amounted to 84.3. This compound also gave an MIC in assay [5] of 3.9 µg/mL (≈ 12.8 µM).

For `O=C(c1cnc2[nH]nc(O)c2c1)c1ccc2ccccc2c1O` [Compound 6, 5-(1-hydroxy-2-naphthoyl)-3-hydroxy-1H-pyrazolo [3,4-b]pyridine], the IC50 is 34.9 ± 2.8 µM in assay [1], 9.1 ± 0.5 µM in assay [2], 1070 µM in assay [3] and 30.5 µM in assay [4]. Further, the “Selectivity index (SI)” value in assay [4] is 35.0. This compound also showed a minimal inhibitory concentration (MIC) in assay [5] of under 2 µg/mL.

Take `O=C(C1=CNC(=S)NN=C1)c1ccc2ccccc2c1O` [Compound 7, 6-(1-Hydroxy-2-naphthoyl)-3-thioxo-3,4-dihydro-2H-1,2,4-triazepine]: the IC50 was 28.8 ± 2.5 µM in assay [1], 10.5 ± 0.9 µM in assay [2], 732 µM in assay [3] and 1.24 µM in assay [4]. Moreover, in assay [4], the “Selectivity index (SI)” value is listed as 588.6. The compound further had an MIC in assay [5] of under 2 µg/mL.

In the case of `O=C(C1=CSc2ccccc2N=C1)c1ccc2ccccc2c1O` [Compound 8, 3-(1-Hydroxy-2-naphthoyl)benzo[b][1,4]thiazepine], the IC50 is 36.5 ± 3.4 µM in assay [1], 9.7 ± 1.1 µM in assay [2], 858 µM in assay [3] and 0.754 µM in assay [4]. Besides, in assay [4], the “Selectivity index (SI)” value was 1138. The MIC in assay [5] is 7.81 µg/mL (≈ 23.6 µM).

In the case of `CCOC1Oc2c(ccc3ccccc23)-c2n[nH]cc21` (centres unmarked) [Compound 10, 11-ethoxy-2,11-dihydrobenzo[7,8]chromeno[4,3-c]pyrazole], the IC50 in assay [1] is 34.5 ± 2.6 µM; in assay [2], 9.3 ± 0.5 µM; in assay [3], 1000 µM; in assay [4], 1.01 µM. Besides, the “Selectivity index (SI)” value in assay [4] is reported as 989.3. This compound also showed an MIC in assay [5] of 7.81 µg/mL (≈ 29.3 µM).

For the compound `Cc1c(N=Cc2coc3c(ccc4ccccc43)c2=O)c(=O)n(-c2ccccc2)n1C` [Compound 12a, 1,5-Dimethyl-4-(((4-oxo-4H-benzo[h]chromen-3-yl)methylene)amino)-2-phenyl-1,2-dihydro-3H-pyrazol-3-one], the IC50 in assay [1] is 35.5 ± 3.6 µM; in assay [2] it was 10.2 ± 1.2 µM; in assay [3], 1220 µM; in assay [4], 24.7 µM. The “Selectivity index (SI)” value in assay [4] is reported as 49.5. In addition, in assay [5], 62.5 µg/mL (≈ 153 µM) was the least that counted as inhibitory (MIC).

As for `O=c1c(C=Nc2nc3ccccc3s2)coc2c1ccc1ccccc12` [Compound 12b, 3-((Benzo[d]thiazol-2-ylimino)methyl)-4H-benzo[h]chromen-4-one], the IC50 in assay [1] is 40.1 ± 3.9 µM; in assay [2] it was 8.9 ± 0.7 µM; in assay [3], 1340 µM; in assay [4], 1.37 µM. The “Selectivity index (SI)” value in assay [4] was 971.8. Also, it took 15.6 µg/mL (≈ 43.9 µM) to inhibit growth in assay [5] (MIC).

`COc1cccc2c1C(=O)c1c(O)c3c(c(O)c1C2=O)C[C@@](O)(C(=O)CO)C[C@@H]3O[C@H]1C[C@H](N)[C@H](O)[C@H](C)O1` [DOXO, Doxorubicin, reference compound]: the IC50 in assay [1] was found to be 28.5 ± 1.9 µM; in assay [2] it was 10.3 ± 0.8 µM.

Take `NNC(=O)c1ccncc1` [IN, Isoniazid, reference compound]: the MIC in assay [5] turned out to be 0.24 µg/mL (≈ 1.75 µM).
